Source: ChEMBL document CHEMBL2029342, “Design and synthesis of gambogic acid analogs as potent cytotoxic and anti-inflammatory agents” (Bioorg Med Chem Lett, 2012)
Converted amounts (≈) assume the structure as drawn.

What was measured:
[1] = Antiinflammatory activity in human neutrophils assessed as inhibition of fMLP/CB-induced superoxide anion generation after 15 mins by cytochrome c reduction assay; assay type: functional, cell-based; conditions: Neutrophil, 0.25 h
Procedure, shortened: (§1)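 Human neutrophils stimulated with fMLP/CB; superoxide anion generation and elastase release were measured. IC50 is the concentration giving 50% inhibition. Where 50% inhibition was not reached at any tested dose, % inhibition at 10 μg/mL is reported. Mean ± S.E.M., n = 3-5.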

[2] = Cytotoxicity against human KBVIN cells by MTT assay; assay type: functional, cell-based
Procedure, shortened: (§2)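 MTT colorimetric assay of cell viability. IC50 is expressed in μg/mL as the mean of 3 determinations.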

[3] = test system: KB; experiment: Cytotoxicity against human KB cells by MTT assay; assay type: functional, cell-based; procedure, shortened: as §2
[4] = test system: A549; experiment: Cytotoxicity against human A549 cells by MTT assay; assay type: functional, cell-based; procedure, shortened: as §2
[5] = test system: DU-145; experiment: Cytotoxicity against human DU145 cells by MTT assay; assay type: functional, cell-based; procedure, shortened: as §2
[6] = Antiinflammatory activity in human neutrophils assessed as inhibition of fMLP/CB-induced elastase release using MeO-Suc-Ala-Ala-Pro-Val-MC as substrate at 10 ug/mL by spectrophotometry; assay type: functional; conditions: Neutrophil; procedure, shortened: as §1
[7] = Antiinflammatory activity in human neutrophils assessed as inhibition of fMLP/CB-induced superoxide anion generation at 10 ug/mL after 15 mins by cytochrome c reduction assay; assay type: functional; conditions: Neutrophil, 0.25 h; procedure, shortened: as §1
[8] = test system: Neutrophil; experiment: Ratio of PMSF IC50 to compound IC50 for antiinflammatory activity in human neutrophils assessed as inhibition of fMLP/CB-induced elastase release; assay type: functional
[9] = Antiinflammatory activity in human neutrophils assessed as inhibition of fMLP/CB-induced elastase release using MeO-Suc-Ala-Ala-Pro-Val-MC as substrate by spectrophotometry; assay type: functional, cell-based; conditions: Neutrophil; procedure, shortened: as §1
[10] = Antiinflammatory activity in human neutrophils assessed as inhibition of elastase release using MeO-Suc-Ala-Ala-Pro-Val-MC as substrate at 10 ug/mL by spectrophotometry in the absence of fMLP/CB; assay type: functional; conditions: Neutrophil
[11] = Antiinflammatory activity in human neutrophils assessed as inhibition of induced superoxide anion generation at 10 ug/mL after 15 mins by cytochrome c reduction assay in the absence of fMLP/CB; assay type: functional; conditions: Neutrophil, 0.25 h
[12] = Antiinflammatory activity in human neutrophils pretreated with cytochalasin B assessed as inhibition of fMLP/CB-induced superoxide anion generation after 15 mins by cytochrome c reduction assay; assay type: functional, cell-based; conditions: Neutrophil; procedure, shortened: as §1

With `c1ccc2c(c1)[I+]c1ccccc1-2` [DIPHENYLENEIODONIUM] the IC50 [1] was 0.7 µg/mL.

With `CC1(C)Oc2cc3oc4cc(O)ccc4c(=O)c3c(O)c2C(O)C1O` (configuration not stated) the IC50 [2] was 6.8 µg/mL (≈ 19.7 µM), the IC50 [3] was 6.3 µg/mL (≈ 18.3 µM) and the IC50 [1] was 2.49 µg/mL (≈ 7.23 µM). For the same compound, the IC50 [4] was 5.9 µg/mL (≈ 17.1 µM), the IC50 [5] was 5.4 µg/mL (≈ 15.7 µM) and the inhibition at 10 µg/mL [6] was 35.3%.

`O=c1c2ccc(O)cc2oc2cc(O)cc(O)c12` gave an IC50 [2] greater than 10 µg/mL, an IC50 [1] of 5.84 µg/mL (≈ 23.9 µM) and an IC50 [4] greater than 10 µg/mL. The IC50 [5] was greater than 10 µg/mL and the inhibition at 10 µg/mL [6] was 16%.

For `COc1ccc2c(=O)c3c(O)cc(OC)cc3oc2c1`, the inhibition at 10 µg/mL [7] was 31.3%, the IC50 [2] was greater than 10 µg/mL and the IC50 [4] was greater than 10 µg/mL. It also gave an IC50 [5] greater than 10 µg/mL and an inhibition at 10 µg/mL [6] of 26.5%.

With `CC(C)=CCCC1(C)Oc2cc3oc4cc(O)ccc4c(=O)c3c(O)c2C(O)C1O` (configuration not stated) the IC50 [2] was greater than 10 µg/mL, the “Ratio IC50” value [8] was 15 and the IC50 [3] was greater than 10 µg/mL. The IC50 [1] was 4.3 µg/mL (≈ 10.4 µM), the IC50 [9] was 5.75 µg/mL (≈ 13.9 µM) and the IC50 [4] was greater than 10 µg/mL. For the same compound, the IC50 [5] was greater than 10 µg/mL.

`CC1(C)Oc2cc(O)c3c(=O)c4ccc(O)cc4oc3c2C(O)C1O` (configuration not stated) showed an inhibition at 10 µg/mL [7] of 8.63%, an IC50 [2] of 0.8 µg/mL (≈ 2.32 µM) and an IC50 [3] greater than 10 µg/mL. It also gave an IC50 [4] of 9.9 µg/mL (≈ 28.8 µM), an IC50 [5] of 6.7 µg/mL (≈ 19.5 µM) and an inhibition at 10 µg/mL [6] of 6.37%.

Work on `COc1ccc2c(=O)c3c(O)cc(O)cc3oc2c1` yielded an inhibition at 10 µg/mL [7] of 45.2%, an IC50 [2] greater than 10 µg/mL and an IC50 [4] greater than 10 µg/mL. The IC50 [5] was greater than 10 µg/mL and the inhibition at 10 µg/mL [6] was 23.6%.

For `CC1(C)C=Cc2c(cc3oc4cc(O)ccc4c(=O)c3c2O)O1`, the IC50 [2] was 5.5 µg/mL (≈ 17.7 µM), the “Ratio IC50” value [8] was 15 and the IC50 [3] was 4.6 µg/mL (≈ 14.8 µM). For the same compound, the IC50 [1] was 0.46 µg/mL (≈ 1.48 µM), the IC50 [9] was 0.64 µg/mL (≈ 2.06 µM) and the IC50 [4] was 5.8 µg/mL (≈ 18.7 µM). The IC50 [5] was 4.4 µg/mL (≈ 14.2 µM).

Work on `CC(C)=CCOc1ccc2c(=O)c3c(O)c(CC=C(C)C)c(OCC=C(C)C)cc3oc2c1` yielded an inhibition at 10 µg/mL [7] of 10.1%, an IC50 [2] of 7.5 µg/mL (≈ 16.7 µM) and an IC50 [4] of 7.9 µg/mL (≈ 17.6 µM). It also gave an IC50 [5] of 4.3 µg/mL (≈ 9.59 µM) and an inhibition at 10 µg/mL [6] of 7.56%.

`CC1(C)C=Cc2c(cc(O)c3c(=O)c4ccc(O)cc4oc23)O1` gave an IC50 [2] of 0.9 µg/mL (≈ 2.9 µM), an IC50 [3] of 4.8 µg/mL (≈ 15.5 µM) and an IC50 [1] of 3.97 µg/mL (≈ 12.8 µM). The IC50 [4] was 5.8 µg/mL (≈ 18.7 µM), the IC50 [5] was 5.1 µg/mL (≈ 16.4 µM) and the inhibition at 10 µg/mL [6] was 18.4%.

`CC(C)=CCOc1ccc2c(=O)c3c(O)cc(OCC=C(C)C)cc3oc2c1` gave an inhibition at 10 µg/mL [7] of 5.32%, an IC50 [2] greater than 10 µg/mL and an IC50 [4] of 9.3 µg/mL (≈ 24.4 µM). It also gave an IC50 [5] greater than 10 µg/mL and an inhibition at 10 µg/mL [6] of 13.3%.

With `CC(C)=CCC[C@]1(C)C=Cc2c(O)c3c(c(CC=C(C)C)c2O1)O[C@]12C(=C[C@@H]4C[C@H]1C(C)(C)O[C@@]2(C/C=C(/C)C(=O)O)C4=O)C3=O` [GAMBOGIC ACID] the IC50 [2] was 0.4 µg/mL (≈ 0.636 µM), the IC50 [3] was 0.3 µg/mL (≈ 0.477 µM) and the IC50 [4] was 0.5 µg/mL (≈ 0.795 µM). The IC50 [5] was 0.3 µg/mL (≈ 0.477 µM).

`CC(C)=CCOc1cc(O)c2c(=O)c3ccc(O)cc3oc2c1` gave an IC50 [2] of 5.3 µg/mL (≈ 17 µM), an IC50 [1] of 20.2 µg/mL (≈ 64.7 µM) and an IC50 [4] of 6.9 µg/mL (≈ 22.1 µM). The IC50 [5] was 3.7 µg/mL (≈ 11.8 µM) and the inhibition at 10 µg/mL [6] was 4.21%.

`CC(C)=CCOc1ccc2c(=O)c3c(OCC=C(C)C)cc(OCC=C(C)C)cc3oc2c1` showed an inhibition at 10 µg/mL [7] of 64.3%, an IC50 [2] greater than 10 µg/mL and an IC50 [4] greater than 10 µg/mL. The IC50 [5] was 6.3 µg/mL (≈ 14 µM) and the inhibition at 10 µg/mL [6] was 54.9%.

Work on `CC(C)=CCc1c(O)c(CC=C(C)C)c2oc3cc(O)ccc3c(=O)c2c1O` yielded an IC50 [2] of 6.7 µg/mL (≈ 17.6 µM), an IC50 [4] of 6.4 µg/mL (≈ 16.8 µM) and an IC50 [5] of 3.9 µg/mL (≈ 10.3 µM). It also gave an inhibition at 10 µg/mL [10] of 102% and an inhibition at 10 µg/mL [11] of 101%.

`CC(C)=CCc1c(O)cc2oc3c(CC=C(C)C)c(O)ccc3c(=O)c2c1O` showed an inhibition at 10 µg/mL [7] of 31.6%, an IC50 [2] of 4.4 µg/mL (≈ 11.6 µM) and an IC50 [4] of 5 µg/mL (≈ 13.1 µM). It also gave an IC50 [5] of 2.8 µg/mL (≈ 7.36 µM) and an inhibition at 10 µg/mL [6] of 67.2%.

With `CC(C)=CCCC1(C)Oc2cc(O)c3c(=O)c4ccc(O)cc4oc3c2C(O)C1O` (configuration not stated) the IC50 [2] was greater than 10 µg/mL, the “Ratio IC50” value [8] was 15 and the IC50 [3] was greater than 10 µg/mL. The IC50 [1] was 2.56 µg/mL (≈ 6.21 µM), the IC50 [9] was 8.46 µg/mL (≈ 20.5 µM) and the IC50 [4] was greater than 10 µg/mL. For the same compound, the IC50 [5] was greater than 10 µg/mL.

In the case of `O=S(=O)(F)Cc1ccccc1` [PHENYLMETHYLSULFONYLFLUORIDE], the IC50 [9] is reported as 131 µg/mL (≈ 752 µM).

Compound `CC(=O)O[C@H]1C(=O)[C@@]2(C)[C@H]([C@H](OC(=O)c3ccccc3)[C@]3(O)C[C@H](OC(=O)[C@H](O)[C@@H](NC(=O)c4ccccc4)c4ccccc4)C(C)=C1C3(C)C)[C@]1(OC(C)=O)CO[C@@H]1C[C@@H]2O` [PACLITAXEL] has an IC50 [2] of 0.0011 µg/mL (≈ 0.00129 µM), an IC50 [3] of 0.0016 µg/mL (≈ 0.00187 µM) and an IC50 [5] of 0.0024 µg/mL (≈ 0.00281 µM).

In the case of `CC(C)=CCCC1(C)C=Cc2c(cc3oc4cc(O)ccc4c(=O)c3c2O)O1` (configuration not stated), the IC50 [2] is reported as 6 µg/mL (≈ 15.9 µM), the “Ratio IC50” value [8] is reported as 15 and the IC50 [3] is reported as 6.2 µg/mL (≈ 16.4 µM). The IC50 [1] was 5.43 µg/mL (≈ 14.3 µM), the IC50 [9] was 8.75 µg/mL (≈ 23.1 µM) and the IC50 [4] was 6.6 µg/mL (≈ 17.4 µM). The IC50 [5] was 6.2 µg/mL (≈ 16.4 µM).

Compound `CC(C)=CCc1c(O)cc2oc3cc(O)ccc3c(=O)c2c1O` has an inhibition at 10 µg/mL [7] of 45.2%, an IC50 [2] of 5.4 µg/mL (≈ 17.3 µM) and an IC50 [4] of 6.2 µg/mL (≈ 19.9 µM). The IC50 [5] was 3.8 µg/mL (≈ 12.2 µM) and the inhibition at 10 µg/mL [6] was 56.3%.

With `CC(C)=CCCC1(C)C=Cc2c(cc(O)c3c(=O)c4ccc(O)cc4oc23)O1` (configuration not stated) the IC50 [2] was 5.7 µg/mL (≈ 15.1 µM), the “Ratio IC50” value [8] was 200 and the IC50 [3] was 5.3 µg/mL (≈ 14 µM). For the same compound, the IC50 [9] was 0.49 µg/mL (≈ 1.29 µM), the IC50 [4] was 5.1 µg/mL (≈ 13.5 µM) and the IC50 [5] was 5.2 µg/mL (≈ 13.7 µM). The IC50 [12] was 35.6 µg/mL (≈ 94.1 µM).
